Experimental findings from PubChem BioAssay AID1229 (Sanford-Burnham Center for Chemical Genomics, 2008) are described below.

Each structure is given as a SMILES string. Hit rate of the full screen: of about 190,000 compounds, about 10 (0.005%) were called active.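 Rule for the calls: active = diaphorase activity raised at least twofold by the compound at 20 µM; inactive = activation factor below 2.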 This excerpt belongs to a sample that is enriched for actives.

This test is described as follows: compounds boosting diaphorase resazurin reduction – biochemical, uHTS, resorufin fluorescence, counter-screen for diaphorase-coupled primary assays, primary screen (AID 1229). The following applies: Diaphorase/resazurin coupled assay, 16 min, at 20 µM, stronger effect = higher value, 1 = vehicle wells, 0 = NADH-free wells. A digest of the protocol:
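Test system: Clostridium kluyveri diaphorase, purified enzyme; input: enzyme 0.07 U/mL final; buffer or medium: 50 mM HEPES pH 7.4 with 4.542 mM MgCl2, 0.005% Tween 20; also added: 0.114 mM NADH and 0.1 mM resazurin, final amounts; schedule: 16 min enzyme reaction, ambient temperature; technique: fluorescence of resorufin, 544 nm excitation, 590 nm emission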
Consider `Cc1ccc(N(Cc2cc3ccccc3[nH]c2=O)C(=O)c2cccs2)cc1`, for which the activation factor was 0.9 (inactive).

For the compound `C#CCOCCOCCOCCNc1nc(N2CCN(C(=O)[C@H](CCCCN)n3cc([C@@H](N)C(C)CC)nn3)CC2)nc(N2CCN(C(=O)[C@H](Cc3ccc(O)cc3)n3cc([C@@H](N)C(C)CC)nn3)CC2)n1` (stereo partly specified), the activation factor was 1.7 (inactive).

Consider `Cc1cccc(-n2c(=O)c3c(C)c(C)sc3n(CC(N)=O)c2=O)c1`, for which the activation factor was 1.1 (inactive).

With `N/C(=N\OC(=O)CCc1ccccc1)c1cccnc1`, the activation factor was 1 (inactive).

Regarding `O=C(Nc1ccc2c(c1)OCO2)c1sc2cc(Cl)ccc2c1Cl`, the activation factor was 1 (inactive).

On to `O=S(=O)(Nc1cc(S(=O)(=O)N2CCOCC2)ccc1N1CCCC1)c1cccs1`, for which the activation factor was 0.9 (inactive).

As for `Cc1nc([N+](=O)[O-])cn1CC(=O)Nc1ccc2c(c1)OCO2`, the activation factor is 0.9 (inactive).

Take `Cc1ccnc(NC(=O)CCC(=O)N(CC(=O)NCCc2ccccc2)Cc2cccs2)c1`: the activation factor is 1 (inactive).

`Cc1cccc(OCCNC(=O)CSc2ccc(C(F)(F)F)cc2[N+](=O)[O-])c1`: the activation factor is 0.9 (inactive).

As to `Cc1cc(C)cc(OCC(=O)NCc2cc(C)nc3ccccc23)c1`, the activation factor was 1 (inactive).

On to `O=S1(=O)CC/C(=N\Nc2ccc(F)cc2)c2ccsc21`, for which the activation factor is 0.9 (inactive).

Consider `NS(=O)(=O)c1ccc(NC(=S)NNC(=O)c2cccs2)cc1`, for which the activation factor is 0.8 (inactive).

Turning to `CCSc1nc(C)c(CCOc2cccc(C)c2)c(=O)[nH]1`, the activation factor was 1 (inactive).

`O=C(COC(=O)c1ccc(Cl)nc1)NCc1ccc2c(c1)OCO2`: the activation factor was 1 (inactive).

On to `CCCc1nnc(SCC(=O)N2C(C)CCCC2C)n1CC` (stereo unspecified), for which the activation factor was 0.9 (inactive).

As to `Cc1ccccc1CN1C[C@@H]2C[C@@H](c3ccc4nsnc4c3)N3CCC[C@@]23C1=O`, the activation factor is 0.8 (inactive).

Regarding `Cc1ccc2c(c1)C(c1ccccc1)N(C(=O)c1ccc(S(=O)(=O)N3CCOCC3)cc1)CC(=O)N2` (stereo unspecified), the activation factor was 1 (inactive).

`Cc1cc(F)ccc1S(=O)(=O)Nc1ncnc2scc(-c3ccc(F)cc3)c12`: the activation factor is 0.8 (inactive).

Regarding `COC(=O)C1=NNC2(c3ccc(C)cc3)C(=O)N(c3cccc(C)c3C)C(=O)C12` (stereo unspecified), the activation factor was 0.9 (inactive).

Turning to `Cn1c(=O)cc(OCC(=O)N2CCN(c3ccccc3F)CC2)c2ccccc21`, the activation factor was 0.9 (inactive).

In the case of `N#Cc1c(NC(=O)C2CCCO2)sc2c1CCCCC2` (stereo unspecified), the activation factor is 1 (inactive).

With `CCC(C)N(C(=O)COC(=O)C1C(C(=O)OC)=C(C)NC(C)=C1C(=O)OC)C1CCS(=O)(=O)C1` (stereo unspecified), the activation factor is 0.9 (inactive).

In the case of `COCC1CCCN(Cc2cn[nH]c2-c2cc3ccccc3o2)C1` (stereo unspecified), the activation factor is 0.9 (inactive).

As to `COc1ccc(-c2csc(-c3cccs3)n2)cc1OC`, the activation factor was 0.8 (inactive).

Consider `CC1CN(S(=O)(=O)c2ccc(C(=O)NN3CCN(C)CC3)cc2)CC(C)O1` (stereo unspecified), for which the activation factor is 0.9 (inactive).

`O=C(Nc1ccc(F)cc1)N1CCN(c2ccc(F)cc2)CC1`: the activation factor is 0.9 (inactive).

For `NC(N)=N/N=C/c1ccc(OCc2ccc(Cl)cc2Cl)cc1`, the activation factor was 2.2 (active).

`COc1cccc(-n2nc(C(=O)N3CCN(Cc4ccccc4)CC3)c3ccccc3c2=O)c1`: the activation factor is 0.8 (inactive).

For `C/C(=N\NC(=O)CNC(=O)C(c1ccccc1)c1ccccc1)c1ccc(C)cc1`, the activation factor was 0.9 (inactive).

For `COc1ccc([N+](=O)[O-])cc1NC(=O)c1ccc(N(Cc2ccccc2C)S(C)(=O)=O)cc1`, the activation factor was 0.9 (inactive).

In the case of `CCOc1ccc(C(=O)NC(=S)Nc2ccc(N3CCOCC3)c(Cl)c2)cc1[N+](=O)[O-]`, the activation factor was 0.8 (inactive).

Take `Cn1cnnc1SCc1nnc(-c2ccccc2Br)o1`: the activation factor was 1 (inactive).

On to `CC(C)=CCCC1(C)C=Cc2c(ccc3c2[nH]c2cc(O)c(C)cc23)O1` (stereo unspecified), for which the activation factor was 0.8 (inactive).

In the case of `CN(C)S(=O)(=O)c1ccc(N2CCCC2=O)c([N+](=O)[O-])c1`, the activation factor is 0.9 (inactive).

Turning to `NC(N)=N/N=C/c1ccc(Cl)c([N+](=O)[O-])c1`, the activation factor is 1 (inactive).

For the compound `COc1cc(NC(=O)CSc2nnc3ccc(-c4ccncc4)nn23)cc(OC)c1`, the activation factor was 0.8 (inactive).

For the compound `CCCCOc1ccc(C(=O)N/C(=C/C=C/c2ccccc2)C(=O)N2CCOCC2)cc1`, the activation factor was 0.8 (inactive).

Regarding `Cc1cc(Cl)ccc1NC(=S)NCCCN1CCCC1=O`, the activation factor was 1 (inactive).

As for `COC(=O)/C(C#N)=C/c1occc1C`, the activation factor was 0.9 (inactive).

With `O=C1CC(=O)Nc2cc(S(=O)(=O)N3CCN(c4cccc(C(F)(F)F)c4)CC3)ccc2N1`, the activation factor is 1 (inactive).

Regarding `CCn1cc(-c2cc(C(=O)O)on2)c(C)n1`, the activation factor is 0.9 (inactive).

As for `CC(=O)NCCn1c(SCC(=O)Nc2ccc(C)cc2)nc2ccccc2c1=O`, the activation factor is 0.9 (inactive).

With `[O-][n+]1onc2c1CCc1[nH]c(-c3ccccc3)nc1-2`, the activation factor is 0.9 (inactive).

For `CCOC(=O)c1c(/N=C/c2cc(C)ccc2O)sc2c1CCC2`, the activation factor was 1 (inactive).

Take `CC(=O)Nc1ccc(-c2csc(NC=C3C(=O)OC(C)(C)OC3=O)n2)cc1`: the activation factor is 0.9 (inactive).

As to `CCOc1ccc(N2C(=O)CN(c3cccc4ccccc34)C2=S)cc1`, the activation factor is 1 (inactive).

For the compound `NC1=NC(=O)C(Cc2cccc(Cl)c2Cl)S1` (stereo unspecified), the activation factor is 1 (inactive).

`C/C(Cn1nnc2ccccc21)=N\OC(=O)c1cc(F)c(F)cc1Cl`: the activation factor was 0.9 (inactive).

For `COc1ccc(CNC(=O)CN2CCC(n3nnc4cc(F)ccc43)CC2)cc1`, the activation factor is 0.8 (inactive).

`COc1ccc(/C=C/C(=O)c2ccc(NS(=O)(=O)c3ccc(C)cc3)cc2)cc1O`: the activation factor is 0.7 (inactive).

As for `Cc1cccc(-n2c(Cc3cc(=O)[nH]c(=O)[nH]3)nnc2SCC(=O)Nc2cccc(C(F)(F)F)c2)c1`, the activation factor was 1 (inactive).

Turning to `Cc1ccc(NN=Nc2nc3c([nH]2)c(=O)n(C)c(=O)n3C)cc1`, the activation factor was 0.6 (inactive).

In the case of `CCO[C@H]1OC(C(=O)NCc2ccccc2)=C[C@@H](c2coc3ccccc3c2=O)[C@@H]1CCCO`, the activation factor was 0.8 (inactive).

For `CONc1nc2nonc2nc1NOC`, the activation factor is 0.9 (inactive).

As for `Cc1cccc(C(=O)OCC(=O)NCC(C)C)c1O`, the activation factor was 0.9 (inactive).

Take `CN(C)c1ccc(C2Nc3ccccc3C(=O)N2NS(=O)(=O)c2ccccc2)cc1` (stereo unspecified): the activation factor is 0.9 (inactive).

Consider `C/C=C/c1ccc(OCCCCN2CCC(C)CC2)c(OC)c1`, for which the activation factor is 1 (inactive).

On to `O=C1NC2(CCCCCC2)C(=O)N1CCS(=O)(=O)Oc1ccccc1`, for which the activation factor is 1 (inactive).

As for `COc1cccc(CNC(=O)c2n[nH]c3ccccc23)c1`, the activation factor is 1 (inactive).

With `Oc1c(Br)cccc1/C=N/Nc1c(F)c(F)c(F)c(F)c1F`, the activation factor is 1 (inactive).

Take `CC1CCCCC1NC(=O)COC(=O)Cc1ccc(Br)cc1` (stereo unspecified): the activation factor was 0.9 (inactive).

Regarding `Cc1cc(NC(=O)CSc2nc3ccccc3n2CC(C)C)no1`, the activation factor was 0.8 (inactive).

On to `Cc1c(C2=CCN(S(=O)(=O)c3ccc(Cl)cc3)CC2)c2ccccc2n1C`, for which the activation factor is 0.9 (inactive).

Regarding `CN(C(=O)CSc1nnc(-c2n[nH]c3ccccc23)o1)c1ccccc1`, the activation factor was 0.8 (inactive).

With `CCN(CC(=O)NCCc1ccccc1)S(=O)(=O)c1ccccc1`, the activation factor is 1 (inactive).

For the compound `O=C(/C(=C/c1cccc(Cl)c1)c1nc2ccccc2[nH]1)c1ccccc1`, the activation factor is 0.9 (inactive).

With `Cc1ccc(/C(N)=N/OC(=O)COc2ccc(Cl)c(C)c2)cc1`, the activation factor is 0.9 (inactive).

As for `CCOc1ccc(NS(=O)(=O)c2cc(C)c(C)cc2C)cc1`, the activation factor was 0.8 (inactive).

As for `COC(=O)/C=C\C(=O)Nc1cccc([N+](=O)[O-])c1`, the activation factor is 1.1 (inactive).

Regarding `COc1ccc(O)c(C(=O)c2cnc3c(c2)c(-c2ccc(F)cc2)c(C#N)c(=O)n3C)c1`, the activation factor was 0.9 (inactive).

Consider `O=C(O)COc1ccc(/C=N/O)cc1Br`, for which the activation factor is 0.9 (inactive).

For the compound `Cc1ccc(OCCOCCOc2ccc(Br)cc2/C=N\NC(=O)c2ccncc2)cc1`, the activation factor is 0.8 (inactive).

Turning to `COc1cccc(CC2(CO)CCN(Cc3cnc(-c4cccc(C)c4)nc3)CC2)c1`, the activation factor was 0.7 (inactive).

For the compound `Cc1cc(C)n(-c2nnc(N3CCN(c4ccccc4)CC3)nn2)n1`, the activation factor was 0.9 (inactive).

In the case of `CCCN=C1NC(=O)C(CC(=O)NCCc2ccc(OC)c(OC)c2)S1` (stereo unspecified), the activation factor is 0.9 (inactive).

Consider `Cc1cc(C)cc(OCC(=O)NNC(=O)CCN2C(=O)c3ccccc3C2=O)c1`, for which the activation factor is 0.9 (inactive).

Take `O=C1NCC(=O)N(Cc2ccccc2)/C1=C/c1ccccc1`: the activation factor is 1 (inactive).

As for `CCOC(=O)C(CC)/C(C)=N\NC(=O)c1cccc(C)c1` (stereo unspecified), the activation factor was 0.9 (inactive).

On to `Nc1[nH]c(=S)nc2nc(-c3ccccc3)c(-c3ccccc3)nc12`, for which the activation factor is 0.8 (inactive).

For `COC(=O)CSc1ccc2nnc(CCNS(=O)(=O)c3ccc(C)cc3)n2n1`, the activation factor is 0.7 (inactive).

With `NC(=O)C[C@@H]1NC(=O)CNC(=O)c2cc([N+](=O)[O-])cc(I)c2NCCC(C(N)=O)NC1=O` (stereo partly specified), the activation factor is 1.1 (inactive).

On to `CC1CCCCC1NC(=O)/C(C#N)=C/C=C/c1ccccc1[N+](=O)[O-]` (stereo unspecified), for which the activation factor was 0.8 (inactive).

Consider `COC(=O)CCc1sc(Nc2ccc(Br)cc2)nc1-c1ccc(OC)cc1`, for which the activation factor was 0.8 (inactive).

With `CCOc1ccc(OCc2cccc(C(=O)N(CC)CC)c2)cc1`, the activation factor was 0.8 (inactive).

For the compound `Cc1cc(C)n2nc(SCC(N)=O)nc2n1`, the activation factor was 1 (inactive).

Consider `Cc1ccc(C(=O)N/C(=C\c2cccs2)C(=O)NCCc2ccccn2)cc1C`, for which the activation factor was 0.7 (inactive).

As to `Cc1cc(C)nc(SCC(=O)N(C)C)n1`, the activation factor was 1 (inactive).

As for `O=C(NC(=S)Nc1ccc2oc(=O)ccc2c1)c1ccc(-c2cccc(Cl)c2Cl)o1`, the activation factor was 1.1 (inactive).

Turning to `CCOC(=O)C1CCN(C(=O)c2ccccc2N(C)S(=O)(=O)c2ccccc2)CC1`, the activation factor is 1 (inactive).

On to `O=[N+]([O-])c1ccccc1SNc1ccccn1`, for which the activation factor is 0.8 (inactive).

With `COC(=O)N/N=C/c1ccc(-c2ccc(Cl)c(Cl)c2)o1`, the activation factor was 0.9 (inactive).

Turning to `CCCCC(=O)Nc1ccc(C(=O)Nc2cc(C(F)(F)F)ccc2Cl)cc1`, the activation factor is 1 (inactive).

On to `COc1cccc(-n2c(=S)[nH]c3c(oc4ccccc43)c2=O)c1`, for which the activation factor is 0.3 (inactive).

Consider `CCOc1ccc(/C=C(/NC(=O)c2ccccc2)C(=O)NCCC(=O)O)cc1`, for which the activation factor is 0.9 (inactive).

For the compound `O=C(Cc1cccs1)Nc1nnc(SCc2ccc(F)cc2)s1`, the activation factor is 0.9 (inactive).

With `O=C(c1ccc(F)cc1)n1cc(C(=S)N2CCOCC2)c2ccccc21`, the activation factor is 1 (inactive).

Turning to `COc1ccc(NS(=O)(=O)c2cc(NC(=O)C3CCCCC3)ccc2N2CCOCC2)cc1`, the activation factor is 1.1 (inactive).

Take `CCN(CC)CCOCCOc1ccc(Cl)c2ccccc12`: the activation factor was 0.8 (inactive).

Take `CNC(=O)c1ccc(NC(=O)c2cccc(C(F)(F)F)c2)cc1`: the activation factor was 0.9 (inactive).

Take `Cc1cc(C)n(Cc2cnc(N3CCOCC3)s2)n1`: the activation factor is 1 (inactive).

Regarding `CCOC(=O)C(NC(=O)CC(C)C)(Nc1sc2c(c1C(N)=O)CCCC2)C(F)(F)F` (stereo unspecified), the activation factor was 0.9 (inactive).
